From ChEMBL document CHEMBL2086296, “Synthesis of novel quinoline-2-one based chalcones of potential anti-tumor activity” (Eur J Med Chem, 2012)

What was measured:
NCI-H23 = assay: Cytotoxicity against human NCI-H23 cells after 24 hrs by SRB assay; type: cell-based; conditions: nci-h23, 24 h
Outline: (§1)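 NCI 60-cell screen. Cells grown in RPMI 1640 with 5% FBS and 2 mM L-glutamine, seeded at 5,000–40,000 cells/well, preincubated 24 h at 37 °C in 5% CO2. Drug stock in DMSO, diluted in medium with gentamicin; five final concentrations, 100, 10, 1.0, 0.1 and […]. Time-zero plates were TCA-fixed. Protein read by SRB staining; GI50, TGI and LC50 taken relative to time-zero.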

SK-MEL-28 [1] = assay: (§2) Cytotoxicity against human SK-MEL-28 cells after 24 hrs by SRB assay; type: cell-based; conditions: sk-mel-28, 24 h; outline: as §1
SF-295 [2] = assay: (§3) Cytotoxicity against human SF295 cells after 24 hrs by SRB assay; type: functional; conditions: SF-295, 24 h
Outline: (§4)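 NCI 60-line screen. Cells in RPMI 1640 with 5% FBS and 2 mM L-glutamine, seeded at 5,000–40,000 cells/well by doubling time, then incubated 24 h at 37 °C, 5% CO2 before dosing. Time-zero plates fixed with TCA at drug addition. DMSO stocks diluted in medium with gentamicin to five concentrations, […]. Protein read by SRB staining. GI50, TGI and LC50 derived relative to control and time-zero.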

COLO 205 [3] = assay: (§5) Cytotoxicity against human COLO205 cells after 24 hrs by SRB assay; type: cell-based; conditions: colo 205, 24 h; outline: as §1
SN12C [4] = assay: (§6) Cytotoxicity against human SN12C cells after 24 hrs by SRB assay; type: functional; outline: as §4
HOP-92 [5] = assay: (§7) Cytotoxicity against human HOP92 cells after 24 hrs by SRB assay; type: functional; conditions: HOP-92, 24 h; outline: as §4
UO-31 [6] = assay: (§8) Cytotoxicity against human UO31 cells after 24 hrs by SRB assay; type: functional; conditions: UO-31, 24 h
Outline: (§9)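 NCI 60-cell screen. Cells are grown in RPMI 1640 with 5% FBS and 2 mM L-glutamine and seeded at 5,000–40,000 cells/well according to doubling time. They are preincubated 24 h at 37 °C in 5% CO2, and Tz plates are TCA-fixed at drug addition. Drug stock is in DMSO, diluted in medium with gentamicin, and tested at five concentrations (100, 10, 1.0, 0.1, […]). Protein is read by SRB staining. GI50, TGI and LC50 are derived relative to time-zero and control wells.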

COLO 205 [7] = assay: as §5; type: functional; conditions: COLO 205, 24 h; outline: as §4
UACC-62 = assay: Cytotoxicity against human UACC62 cells after 24 hrs by SRB assay; type: cell-based; conditions: uacc-62, 24 h
Outline: (§10)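 NCI 60-cell-line screen: cells grown in RPMI 1640 with 5% FBS and 2 mM L-glutamine, seeded at 5,000–40,000 cells/well by doubling time, and preincubated 24 h at 37 °C in 5% CO2. Time-zero plates were TCA-fixed. DMSO stocks were diluted in medium with gentamicin to five concentrations (100, 10, 1.0, 0.1, […]). Protein was read by SRB, and GI50, TGI and LC50 were derived against time-zero.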

NCI-H322M = assay: Cytotoxicity against human NCI-H322M cells after 24 hrs by SRB assay; type: functional; outline: as §4
[8] = Cytotoxicity against human Hs 578T cells after 24 hrs by SRB assay; type: functional; outline: as §4
Malme-3M [9] = assay: (§11) Cytotoxicity against human MALME-3M cells after 24 hrs by SRB assay; type: cell-based; outline: as §1
ACHN = assay: Cytotoxicity against human ACHN cells after 24 hrs by SRB assay; type: functional; outline: as §4
IGROV-1 [10] = assay: (§12) Cytotoxicity against human IGROV1 cells after 24 hrs by SRB assay; type: cell-based; conditions: igrov-1, 24 h; outline: as §1
UO-31 [11] = assay: as §8; type: cell-based; conditions: uo-31, 24 h; outline: as §10
BT-549 = assay: Cytotoxicity against human BT549 cells after 24 hrs by SRB assay; type: functional; conditions: BT-549, 24 h; outline: as §4
A549 = assay: Cytotoxicity against human A549 cells after 24 hrs by SRB assay; type: cell-based; conditions: a549, 24 h; outline: as §1
SW-620 = assay: Cytotoxicity against human SW620 cells after 24 hrs by SRB assay; type: cell-based; conditions: sw-620, 24 h; outline: as §10
NCI-H460 = assay: Cytotoxicity against human NCI-H460 cells after 24 hrs by SRB assay; type: cell-based; conditions: nci-h460, 24 h; outline: as §1
Malme-3M [12] = assay: as §11; type: functional; outline: as §4
SK-OV-3 = assay: Cytotoxicity against human SKOV3 cells after 24 hrs by SRB assay; type: functional; conditions: SK-OV-3, 24 h; outline: as §4
SNB-19 = assay: Cytotoxicity against human SNB19 cells after 24 hrs by SRB assay; type: functional; conditions: SNB-19, 24 h; outline: as §9
HL-60 = assay: Cytotoxicity against human HL60 cells after 24 hrs by SRB assay; type: functional; conditions: HL-60, 24 h; outline: as §4
SF-295 [13] = assay: as §3; type: cell-based; conditions: sf-295, 24 h; outline: as §1
SN12C [14] = assay: as §6; type: cell-based; outline: as §10
MCF7 = assay: Cytotoxicity against human MCF7 cells after 24 hrs by SRB assay; type: cell-based; conditions: mcf7, 24 h; outline: as §1
NCI/ADR-RES = assay: Cytotoxicity against human NCI/ADR-RES cells after 24 hrs by SRB assay; type: cell-based; outline: as §1
HOP-62 = assay: Cytotoxicity against human HOP62 cells after 24 hrs by SRB assay; type: cell-based; conditions: hop-62, 24 h; outline: as §1
SK-MEL-28 [15] = assay: as §2; type: functional; conditions: SK-MEL-28, 24 h; outline: as §4
SNB-75 = assay: Cytotoxicity against human SNB75 cells after 24 hrs by SRB assay; type: functional; conditions: SNB-75, 24 h; outline: as §9
NCI-H522 = assay: Cytotoxicity against human NCI-H522 cells after 24 hrs by SRB assay; type: cell-based; conditions: nci-h522, 24 h; outline: as §1
SR = assay: Cytotoxicity against human SR cells after 24 hrs by SRB assay; type: functional; outline: as §9
MDA-MB-231 = assay: Cytotoxicity against human MDA-MB-231 cells after 24 hrs by SRB assay; type: functional; conditions: MDA-MB-231, 24 h; outline: as §4
HOP-92 [16] = assay: as §7; type: cell-based; conditions: hop-92, 24 h; outline: as §1
TK-10 = assay: Cytotoxicity against human TK10 cells after 24 hrs by SRB assay; type: functional; conditions: TK-10, 24 h; outline: as §9
SF-268 = assay: Cytotoxicity against human SF268 cells after 24 hrs by SRB assay; type: cell-based; conditions: sf-268, 24 h; outline: as §1
HCT-15 = assay: Cytotoxicity against human HCT15 cells after 24 hrs by SRB assay; type: functional; conditions: HCT-15, 24 h; outline: as §4
IGROV-1 [17] = assay: as §12; type: functional; conditions: IGROV-1, 24 h; outline: as §4
MDA-MB-468 = assay: Cytotoxicity against human MDA-MB-468 cells after 24 hrs by SRB assay; type: cell-based; conditions: mda-mb-468, 24 h; outline: as §1

`O=C(/C=C/c1cc2ccccc2[nH]c1=O)c1ccc(Cl)cc1` gave an LC50 (NCI-H23) of over 100 µM, an LC50 (SK-MEL-28 [1]) of over 100 µM and a GI50 (SF-295 [2]) of 4.57 µM. The TGI (SF-295 [2]) was 38.3 µM, the LC50 (COLO 205 [3]) was over 100 µM and the GI50 (SN12C [4]) was 8.16 µM. The TGI (SN12C [4]) was over 100 µM, the GI50 (HOP-92 [5]) was 5.74 µM and the TGI (HOP-92 [5]) was 50.5 µM. It also gave a GI50 (UO-31 [6]) of 5.27 µM, a TGI (UO-31 [6]) of over 100 µM and a GI50 (COLO 205 [7]) of 10.1 µM. For the same compound, the TGI (COLO 205 [7]) was 51.3 µM, the LC50 (UACC-62) was over 100 µM and the GI50 (NCI-H322M) was 13.4 µM. For the same compound, the TGI (NCI-H322M) was 79 µM, the GI50 [8] was 11.1 µM and the TGI [8] was over 100 µM. For the same compound, the LC50 (Malme-3M [9]) was over 100 µM, the GI50 (ACHN) was 7.27 µM and the TGI (ACHN) was 27.4 µM. For the same compound, the LC50 (IGROV-1 [10]) was 50.7 µM, the LC50 (UO-31 [11]) was over 100 µM and the GI50 (BT-549) was 3.86 µM. For the same compound, the TGI (BT-549) was 17.1 µM, the LC50 (A549) was over 100 µM and the LC50 (SW-620) was 56.6 µM. For the same compound, the LC50 (NCI-H460) was over 100 µM, the GI50 (Malme-3M [12]) was 9.42 µM and the TGI (Malme-3M [12]) was 35.3 µM. It also gave a TGI (SK-OV-3) of over 100 µM, a GI50 (SNB-19) of 5.11 µM and a TGI (SNB-19) of over 100 µM. For the same compound, the GI50 (HL-60) was 2.47 µM, the TGI (HL-60) was over 100 µM and the LC50 (SF-295 [13]) was over 100 µM. The LC50 (SN12C [14]) was over 100 µM, the LC50 (MCF7) was over 100 µM and the LC50 (NCI/ADR-RES) was over 100 µM. The LC50 (HOP-62) was over 100 µM, the GI50 (SK-MEL-28 [15]) was 17.7 µM and the TGI (SK-MEL-28 [15]) was 72.5 µM. The GI50 (SNB-75) was 6.21 µM, the TGI (SNB-75) was 48.8 µM and the LC50 (NCI-H522) was 47.2 µM. It also gave a GI50 (SR) of 1.71 µM, a TGI (SR) of 19.1 µM and a GI50 (MDA-MB-231) of 6.16 µM. For the same compound, the TGI (MDA-MB-231) was 28.3 µM, the LC50 (HOP-92 [16]) was over 100 µM and the GI50 (TK-10) was 5.05 µM. The TGI (TK-10) was 20.8 µM, the LC50 (SF-268) was over 100 µM and the GI50 (HCT-15) was 3.18 µM. It also gave a TGI (HCT-15) of 20.2 µM, a GI50 (IGROV-1 [17]) of 3.71 µM and a TGI (IGROV-1 [17]) of 14.7 µM. The LC50 (MDA-MB-468) was 53.2 µM.

Compound `COc1ccc(C(=O)/C=C/c2cc3ccccc3[nH]c2=O)cc1` has an LC50 (NCI-H23) of over 100 µM, an LC50 (SK-MEL-28 [1]) of over 100 µM and a GI50 (SF-295 [2]) of 3.98 µM. For the same compound, the TGI (SF-295 [2]) was 18.6 µM, the LC50 (COLO 205 [3]) was 77.6 µM and the GI50 (SN12C [4]) was 3.17 µM. The TGI (SN12C [4]) was over 100 µM, the GI50 (HOP-92 [5]) was 2.97 µM and the TGI (HOP-92 [5]) was 8.76 µM. For the same compound, the GI50 (COLO 205 [7]) was 3.66 µM, the TGI (COLO 205 [7]) was 13.4 µM and the LC50 (UACC-62) was 60.2 µM. The GI50 [8] was 3.3 µM, the TGI [8] was over 100 µM and the GI50 (ACHN) was 3.93 µM. For the same compound, the TGI (ACHN) was 16.7 µM, the GI50 (BT-549) was 2.7 µM and the TGI (BT-549) was 7.9 µM. The LC50 (A549) was over 100 µM, the LC50 (SW-620) was 40.2 µM and the LC50 (NCI-H460) was 66.8 µM. For the same compound, the GI50 (SK-OV-3) was 4.44 µM, the TGI (SK-OV-3) was over 100 µM and the GI50 (SNB-19) was 4.2 µM. The TGI (SNB-19) was 19.1 µM, the GI50 (HL-60) was 3.36 µM and the TGI (HL-60) was over 100 µM. It also gave an LC50 (SF-295 [13]) of 80.8 µM, an LC50 (SN12C [14]) of over 100 µM and an LC50 (MCF7) of over 100 µM. The LC50 (NCI/ADR-RES) was over 100 µM, the LC50 (HOP-62) was 59 µM and the GI50 (SK-MEL-28 [15]) was 7.59 µM. It also gave a TGI (SK-MEL-28 [15]) of 30.6 µM, a GI50 (SNB-75) of 2.29 µM and a TGI (SNB-75) of 10.1 µM. For the same compound, the LC50 (NCI-H522) was over 100 µM, the GI50 (SR) was 2.83 µM and the TGI (SR) was over 100 µM. For the same compound, the GI50 (MDA-MB-231) was 3.29 µM, the TGI (MDA-MB-231) was 17.9 µM and the LC50 (HOP-92 [16]) was 80.9 µM. It also gave a GI50 (TK-10) of 3.54 µM, a TGI (TK-10) of 55.8 µM and an LC50 (SF-268) of 40.7 µM. For the same compound, the GI50 (HCT-15) was 3.18 µM, the TGI (HCT-15) was 21.1 µM and the LC50 (MDA-MB-468) was 39.8 µM.
